Consider 4 compounds from ChEMBL document CHEMBL1156333 (Bioorg Med Chem, 2010).

Active and inactive are the calls of the source. The rule behind the calls is not given here. A value given as a limit tells only on which side of the number the result lay.

A short description of data set [1]: Cytotoxicity against human HeLa cells. In kind it is cell-based. A digest of the protocol: (§1)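 MDCK, HEL and HeLa cultures run alongside the cytopathicity assays received graded compound levels up to 100 μM. Toxicity was scored as the minimum cytotoxic concentration, the lowest level causing a microscopically detectable change in cell morphology.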
The nature of data set [2]: Cytotoxicity against human HuH5.2 cells. In kind it is cell-based, Huh-5-2.
A short description of data set [3]: Cytotoxicity against human HEL cells. In kind it is cell-based. Summed up:
as §1

The nature of data set [4]: Cytotoxicity against MDCK cells. In kind it is cell-based, Canis lupus familiaris. As to conditions: dog. A digest of the protocol:
as §1

Data set [5] has as its system Respiratory syncytial virus. As to the kind of experiment: Antiviral activity against Respiratory syncytial virus Long infected in human HeLa cells assessed as inhibition of virus-induced cytopathicity. In kind it is functional, organism-based. For orientation: Protection from cytopathic effect is a common read-out in antiviral testing.
A further data set relates to Hepatitis C virus. As to the kind of experiment: Antiviral activity against HCV infected in human HuH5.2 cells carrying subgenomic HCV replicon assessed as inhibition of replicon replication by luciferase reporter gene assay. In kind it is functional, organism-based, Hepacivirus hominis. As to conditions: Huh-5-2. Summed up:
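Huh 5-2 cells are Huh 7 cells carrying the subgenomic replicon I389luc-ubi-neo/NS3-3′/5.1. They were maintained in DMEM with 10% heat-inactivated FCS, non-essential amino acids, penicillin/streptomycin and 250 μg/mL G418. Cells were seeded at 5 × 10^3 cells/well in medium without G418 and exposed to compound.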

For data set [6], the system named is Punta Toro virus. As to the kind of experiment: Antiviral activity against Punta Toro virus infected in african green monkey Vero cells assessed as inhibition of virus-induced cytopathicity. In kind it is functional, organism-based.
The subject of the next data set is Human respirovirus 3. As to the kind of experiment: Antiviral activity against Parainfluenza 3 virus assessed as inhibition of virus-induced cytopathicity by cell based assay. In kind it is functional, organism-based.
Data set [7] relates to Mammalian orthoreovirus 1. As to the kind of experiment: Antiviral activity against Reovirus 1 assessed as inhibition of virus-induced cytopathicity by cell based assay. The data set is classed as functional, organism-based.
A further data set concerns Sindbis virus. As to the kind of experiment: Antiviral activity against Sindbis virus assessed as inhibition of virus-induced cytopathicity by cell based assay. In kind it is functional, organism-based.
The next data set deals with Coxsackievirus B4. As to the kind of experiment: Antiviral activity against Coxsackievirus B4 assessed as inhibition of virus-induced cytopathicity by cell based assay. The data set is classed as functional, organism-based. To be noted: Enterovirus B.
Data set [8] deals with Human immunodeficiency virus 1. As to the kind of experiment: Antiviral activity against HIV1 3B infected in human CEM cells assessed as inhibition of syncytia formation after 4 days. The data set is classed as functional, organism-based. As to conditions: Human immunodeficiency virus 1, 3B, CCRF-CEM, 96 h. Summed up: (§2)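 Human CEM cells (~3 × 10^5 cells/mL) were infected with ~100 CCID50/mL of HIV-1(IIIB) or HIV-2(ROD) and seeded with compound dilutions. After 4 days at 37 °C, syncytia formation was scored microscopically.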

The test system of data set [9] is Human immunodeficiency virus 2. As to the kind of experiment: Antiviral activity against HIV2 ROD infected in human CEM cells assessed as inhibition of syncytia formation after 4 days. The data set is classed as functional, organism-based. As to conditions: Human immunodeficiency virus 2, ISOLATE ROD, CCRF-CEM, 96 h. Summed up: as §2
In data set [10] the test system is Human alphaherpesvirus 1. As to the kind of experiment: Antiviral activity against Herpes simplex virus 1 KOS assessed as inhibition of virus-induced cytopathicity by cell based assay. As to conditions: Human alphaherpesvirus 1, KOS. The data set is classed as functional, organism-based.
The test system of data set [11] is Human alphaherpesvirus 1. As to the kind of experiment: Antiviral activity against thymidine kinase deficient ACV resistant Herpes simplex virus 1 KOS assessed as inhibition of virus-induced cytopathicity by cell based assay. The data set is classed as functional, organism-based. To be noted: Human alphaherpesvirus 1, KOS.
The test system of a further data set is Feline coronavirus. As to the kind of experiment: Antiviral activity against Feline coronavirus assessed as inhibition of virus-induced cytopathicity by cell based assay. In kind it is functional, organism-based. As to conditions: Alphacoronavirus 1.
For a further data set, the system named is Felid alphaherpesvirus 1. As to the kind of experiment: Antiviral activity against Feline herpes virus assessed as inhibition of virus-induced cytopathicity by cell based assay. In kind it is functional, organism-based.
Data set [12] relates to Vaccinia virus. As to the kind of experiment: Ratio of compound EC50 over ribavirin EC50 for Vaccinia virus lederle. In kind it is functional, Orthopoxvirus vaccinia.
Data set [13] concerns Punta Toro virus. As to the kind of experiment: Ratio of compound EC50 over ribavirin antiviral EC50 for Punta Toro virus. The data set is classed as functional.
For another data set, the system named is Human alphaherpesvirus 2. As to the kind of experiment: Antiviral activity against Herpes simplex virus 2 assessed as inhibition of virus-induced cytopathicity by cell based assay. In kind it is functional, organism-based.
For a further data set, the system named is Cytomegalovirus. As to the kind of experiment: Antiviral activity against Cytomegalovirus assessed as inhibition of virus-induced cytopathicity by cell based assay. To be noted: Human betaherpesvirus 5. The data set is classed as functional, organism-based.
The test system of data set [14] is Vaccinia virus. As to the kind of experiment: Antiviral activity against Vaccinia virus lederle infected in human HEL cells assessed as inhibition of virus-induced cytopathicity. The data set is classed as functional, organism-based. As to conditions: Orthopoxvirus vaccinia.
For data set [15], the system named is Influenza A virus. As to the kind of experiment: Antiviral activity against Influenza A virus H3N2 infected in MDCK cells assessed as inhibition of virus-induced cytopathicity. The data set is classed as functional, organism-based.
For data set [16], the system named is Influenza B virus. As to the kind of experiment: Antiviral activity against Influenza B virus infected in MDCK cells assessed as inhibition of virus-induced cytopathicity. The data set is classed as functional, organism-based.
The test system of data set [17] is Vesicular stomatitis virus. As to the kind of experiment: Antiviral activity against Vesicular stomatitis virus infected in human HeLa cells assessed as inhibition of virus-induced cytopathicity. In kind it is functional, organism-based.
Data set [18] deals with Respiratory syncytial virus. As to the kind of experiment: Antiviral activity against Respiratory syncytial virus Long infected in human HeLa cells assessed as inhibition of virus-induced cytopathicity at 100 uM. The data set is classed as functional, organism-based. A digest of the protocol: (§3)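 Confluent monolayers (Vero for Punta Toro, HeLa for RSV strain Long) were infected with 100 CCID50 of virus. After 1–2 h adsorption, residual virus was removed and cells were incubated with the compound, 100 μM being the highest level tested. Cytopathicity was scored when untreated infected controls reached full cytopathic effect.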

Data set [19] has as its system Vesicular stomatitis virus. As to the kind of experiment: Antiviral activity against Vesicular stomatitis virus infected in human HeLa cells assessed as inhibition of virus-induced cytopathicity at 100 uM. In kind it is functional, organism-based.
In data set [20] the test system is Vaccinia virus. As to the kind of experiment: Antiviral activity against Vaccinia virus lederle infected in human HEL cells assessed as inhibition of virus-induced cytopathicity at 100 uM. To be noted: Orthopoxvirus vaccinia. In kind it is functional, organism-based.
The test system of data set [21] is Punta Toro virus. As to the kind of experiment: Antiviral activity against Punta Toro virus infected in african green monkey Vero cells assessed as inhibition of virus-induced cytopathicity at 100 uM. The data set is classed as functional, organism-based. Summed up:
as §3

Data set [22] relates to Influenza A virus. As to the kind of experiment: Antiviral activity against Influenza A virus H3N2 infected in MDCK cells assessed as inhibition of virus-induced cytopathicity at 100 uM. In kind it is functional, organism-based.
The test system of data set [23] is Influenza B virus. As to the kind of experiment: Antiviral activity against Influenza B virus infected in MDCK cells assessed as inhibition of virus-induced cytopathicity at 100 uM. The data set is classed as functional, organism-based.

For `NC(=O)c1ncn([C@@H]2O[C@H](CO)[C@@H](O)[C@H]2O)n1` [RIBAVIRIN], the MCC in data set [1], in [2], in [3] and in data set [4] was > 100 µM throughout. The EC50 (commonly the concentration giving half of the maximal effect) came out at 19 µM in data set [5], 87 µM in the data set with Hepatitis C virus and 183 µM with Punta Toro virus [6].

As to `NC(=O)c1ncn([C@@H]2O[C@H](COP(=O)(NCC(=O)OCc3ccccc3)Oc3cccc4ccccc34)[C@@H](O)[C@H]2O)n1` (stereo not given in full), the MCC (in data set [1]; in data set [2]; in data set [3]; in data set [4]; with Hepatitis C virus) was > 100 µM in each case. In addition, the concentration for a half-maximal effect (EC50) (in the data set with Human respirovirus 3; in data set [7]; with Sindbis virus; with Coxsackievirus B4; in data set [8]; in [9]) was > 100 µM in each case. Besides, the concentration giving a half-maximal response (EC50) in the data set with Human alphaherpesvirus 1 [10], with Human alphaherpesvirus 1 [11], in the data set on Feline coronavirus, with Felid alphaherpesvirus 1, in the data set on Human alphaherpesvirus 2 and with Cytomegalovirus was > 100 µM throughout. Besides, the EC50 in [5] was 58 µM; in the data set on Vaccinia virus [14], 20 µM; in the data set on Influenza A virus [15], > 20 µM; with Influenza B virus [16] it was > 20 µM. In addition, the Ratio with Vaccinia virus [12] and in the data set with Punta Toro virus [13] was 3 each time.

On to `C[C@H](NP(=O)(OC[C@H]1O[C@@H](n2cnc(C(N)=O)n2)[C@H](O)[C@@H]1O)Oc1cccc2ccccc12)C(=O)OCc1ccccc1` (stereo not given in full), for which the MCC in data set [1], in data set [2], in data set [3] and in [4] was > 100 µM throughout. The concentration giving a half-maximal response (EC50) (in the data set with Human respirovirus 3; in [7]; in the data set with Sindbis virus; in the data set on Coxsackievirus B4; in [8]; in [9]) was > 100 µM in each case. Further, the concentration for a half-maximal effect (EC50) in the data set on Human alphaherpesvirus 1 [10], with Human alphaherpesvirus 1 [11], with Feline coronavirus, in the data set on Felid alphaherpesvirus 1, with Human alphaherpesvirus 2 and in the data set with Cytomegalovirus was > 100 µM in each case. Further, the concentration for a half-maximal effect (EC50) in [5] came to 45 µM; in data set [17] it was 20 µM; with Vaccinia virus [14], 100 µM; with Hepatitis C virus, 68 µM; in the data set on Influenza A virus [15], 18 µM; in the data set with Influenza B virus [16], 14 µM.

For the compound `NC(=O)c1ncn([C@@H]2O[C@H](COP(=O)(N[C@@H](Cc3ccccc3)C(=O)OCc3ccccc3)Oc3cccc4ccccc34)[C@@H](O)[C@H]2O)n1` (stereo not given in full), the MCC in data set [1], in data set [2], in [3] and in data set [4] was > 100 µM throughout. The 50% effective concentration (EC50) (in the data set on Human respirovirus 3; in data set [7]; in the data set on Sindbis virus; in the data set with Coxsackievirus B4; in [8]; in data set [9]) was > 100 µM in each case. For the same compound, the 50% effective concentration (EC50) with Human alphaherpesvirus 1 [10], with Human alphaherpesvirus 1 [11], with Feline coronavirus, in the data set on Felid alphaherpesvirus 1, with Human alphaherpesvirus 2 and with Cytomegalovirus was > 100 µM throughout. For the same compound, the EC50 in data set [5] is > 20 µM; in data set [17], > 20 µM; with Vaccinia virus [14] it was 100 µM; with Hepatitis C virus it was > 70 µM; in the data set with Influenza A virus [15], > 100 µM; in the data set on Influenza B virus [16], > 100 µM. For the same compound, the inhibition result (in [18]; in [19]; with Vaccinia virus [20]; in the data set on Punta Toro virus [21]; in the data set with Influenza A virus [22]; with Influenza B virus [23]) was “inactive” throughout.
